One assay has as its system CAPAN-1. Description: Antiproliferative activity against human CAPAN-1 cells assessed as reduction in cell viability incubated for 72 hrs by IncuCyte live-cell automated imaging analysis. The conditions noted are these: CAPAN-1, 72 h.
A further assay concerns HCT-116. Description: Antiproliferative activity against human HCT-116 cells assessed as reduction in cell viability incubated for 72 hrs by IncuCyte live-cell automated imaging analysis. The note with it: HCT-116, 72 h.
A further assay relates to LN-229. Description: Antiproliferative activity against human LN-229 cells assessed as reduction in cell viability incubated for 72 hrs by IncuCyte live-cell automated imaging analysis. The conditions noted are these: LN-229, 72 h.
The next assay deals with K562. Description: Antiproliferative activity against human K562 cells assessed as reduction in cell viability incubated for 72 hrs by IncuCyte live-cell automated imaging analysis. The note with it: K562, 72 h.
The test system of a further assay is NCI-H460. Description: Antiproliferative activity against human NCI-H460 cells assessed as reduction in cell viability incubated for 72 hrs by IncuCyte live-cell automated imaging analysis. The conditions noted are these: NCI-H460, 72 h.
A short description of assay [1]: Antiproliferative activity against human DND41 cells assessed as reduction in cell viability incubated for 72 hrs by IncuCyte live-cell automated imaging analysis. The conditions noted are these: DND41, 72 h.
The subject of a further assay is Z-138. Description: Antiproliferative activity against human Z138 cells assessed as reduction in cell viability incubated for 72 hrs by IncuCyte live-cell automated imaging analysis. The conditions noted are these: Z-138, 72 h.
The next assay deals with HL-60. Description: Antiproliferative activity against human HL-60 cells assessed as reduction in cell viability incubated for 72 hrs by IncuCyte live-cell automated imaging analysis. The conditions noted are these: HL-60, 72 h.
For assay [2], the target named is T1, Serine/threonine-protein kinase D1 (Homo sapiens, UniProt Q15139).
T1 sequence (Q15139 whole entry): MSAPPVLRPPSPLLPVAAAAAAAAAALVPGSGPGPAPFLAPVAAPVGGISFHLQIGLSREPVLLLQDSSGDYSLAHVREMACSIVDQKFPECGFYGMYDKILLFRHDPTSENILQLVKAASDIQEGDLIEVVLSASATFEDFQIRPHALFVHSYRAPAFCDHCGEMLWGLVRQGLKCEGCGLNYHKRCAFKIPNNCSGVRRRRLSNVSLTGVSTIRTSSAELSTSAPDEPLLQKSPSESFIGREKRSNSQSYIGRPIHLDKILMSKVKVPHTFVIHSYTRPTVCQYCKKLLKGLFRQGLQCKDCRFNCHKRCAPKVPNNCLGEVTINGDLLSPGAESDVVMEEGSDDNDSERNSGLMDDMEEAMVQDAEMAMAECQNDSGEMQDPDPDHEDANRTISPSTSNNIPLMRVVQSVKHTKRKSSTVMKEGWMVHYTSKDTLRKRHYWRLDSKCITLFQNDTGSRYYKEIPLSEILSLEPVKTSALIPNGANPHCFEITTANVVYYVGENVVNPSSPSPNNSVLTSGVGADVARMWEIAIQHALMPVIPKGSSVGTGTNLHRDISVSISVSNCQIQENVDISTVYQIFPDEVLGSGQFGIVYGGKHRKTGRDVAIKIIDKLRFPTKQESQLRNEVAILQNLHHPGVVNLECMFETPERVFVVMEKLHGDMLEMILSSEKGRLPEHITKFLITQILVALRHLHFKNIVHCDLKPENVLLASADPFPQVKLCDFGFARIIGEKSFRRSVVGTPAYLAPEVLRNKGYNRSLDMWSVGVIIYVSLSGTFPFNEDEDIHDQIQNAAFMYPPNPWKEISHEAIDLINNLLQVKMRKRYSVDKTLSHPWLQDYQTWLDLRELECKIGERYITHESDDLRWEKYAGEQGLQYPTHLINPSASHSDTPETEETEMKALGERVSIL
Description: Inhibition of recombinant FLAG-tagged PKD1 (unknown origin) expressed in HEK293T cells using Syntide-2 as substrate measured after 15 mins by ADP-Glo assay. Background: ADP-Glo first removes unused ATP, then detects ADP through luciferase.

In assay [3] the test system is PANC-1. Description: Antiproliferative activity against human PANC-1 cells assessed as reduction in cell proliferation at 5 uM measured after 96 to 144 hrs by MTT assay. Type of assay: functional, cell-based. The note with it: time 96-144 hrs. An outline of the steps:
(§1)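 PANC-1 cells at 2000 cells/well, attached 4 h, then given compound at 5 µM or 0.25% DMSO vehicle. Grown 0, 48, 96 or 144 h, then MTT at 0.5 mg/mL final for 3 h, lysis in DMSO, absorbance at 550 nm. Four experiments (n=4), mean and SEM; two-way ANOVA with Dunnett's test against DMSO.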
On the technique in general: Tetrazolium assays rely on reduction of a dye to a coloured formazan, in cell work by metabolically active cells.

Assay [4] concerns the target T2, Serine/threonine-protein kinase D2 (Homo sapiens, UniProt Q9BZL6).
T2 sequence (Q9BZL6 whole entry): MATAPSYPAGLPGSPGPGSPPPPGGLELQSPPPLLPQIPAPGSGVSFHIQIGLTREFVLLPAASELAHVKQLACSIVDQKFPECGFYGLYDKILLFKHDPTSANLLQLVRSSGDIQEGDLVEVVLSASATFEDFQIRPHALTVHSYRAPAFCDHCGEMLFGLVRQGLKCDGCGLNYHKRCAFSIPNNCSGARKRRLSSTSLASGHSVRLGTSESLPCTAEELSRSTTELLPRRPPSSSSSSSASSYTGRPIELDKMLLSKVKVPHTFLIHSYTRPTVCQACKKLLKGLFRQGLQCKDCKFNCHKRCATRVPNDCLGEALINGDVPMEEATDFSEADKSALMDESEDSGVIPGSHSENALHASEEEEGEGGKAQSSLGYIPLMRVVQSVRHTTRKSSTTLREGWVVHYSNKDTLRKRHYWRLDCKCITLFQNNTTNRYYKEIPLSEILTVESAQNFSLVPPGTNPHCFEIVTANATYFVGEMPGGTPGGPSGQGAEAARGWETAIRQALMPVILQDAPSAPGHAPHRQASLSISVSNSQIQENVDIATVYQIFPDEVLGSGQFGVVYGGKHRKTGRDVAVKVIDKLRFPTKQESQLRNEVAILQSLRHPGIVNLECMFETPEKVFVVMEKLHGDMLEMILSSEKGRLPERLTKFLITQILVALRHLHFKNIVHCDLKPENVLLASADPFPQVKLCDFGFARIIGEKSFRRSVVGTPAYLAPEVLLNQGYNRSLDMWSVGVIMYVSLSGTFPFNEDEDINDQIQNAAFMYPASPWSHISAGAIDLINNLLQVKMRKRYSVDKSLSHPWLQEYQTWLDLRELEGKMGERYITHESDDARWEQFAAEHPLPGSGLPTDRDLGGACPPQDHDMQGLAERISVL
Description: Inhibition of recombinant FLAG-tagged PKD2 (unknown origin) expressed in HEK293T cells using Syntide-2 as substrate measured after 15 mins by ADP-Glo assay.

Assay [5] addresses T3, Serine/threonine-protein kinase D3 (Homo sapiens, UniProt O94806).
T3 sequence (O94806 whole entry): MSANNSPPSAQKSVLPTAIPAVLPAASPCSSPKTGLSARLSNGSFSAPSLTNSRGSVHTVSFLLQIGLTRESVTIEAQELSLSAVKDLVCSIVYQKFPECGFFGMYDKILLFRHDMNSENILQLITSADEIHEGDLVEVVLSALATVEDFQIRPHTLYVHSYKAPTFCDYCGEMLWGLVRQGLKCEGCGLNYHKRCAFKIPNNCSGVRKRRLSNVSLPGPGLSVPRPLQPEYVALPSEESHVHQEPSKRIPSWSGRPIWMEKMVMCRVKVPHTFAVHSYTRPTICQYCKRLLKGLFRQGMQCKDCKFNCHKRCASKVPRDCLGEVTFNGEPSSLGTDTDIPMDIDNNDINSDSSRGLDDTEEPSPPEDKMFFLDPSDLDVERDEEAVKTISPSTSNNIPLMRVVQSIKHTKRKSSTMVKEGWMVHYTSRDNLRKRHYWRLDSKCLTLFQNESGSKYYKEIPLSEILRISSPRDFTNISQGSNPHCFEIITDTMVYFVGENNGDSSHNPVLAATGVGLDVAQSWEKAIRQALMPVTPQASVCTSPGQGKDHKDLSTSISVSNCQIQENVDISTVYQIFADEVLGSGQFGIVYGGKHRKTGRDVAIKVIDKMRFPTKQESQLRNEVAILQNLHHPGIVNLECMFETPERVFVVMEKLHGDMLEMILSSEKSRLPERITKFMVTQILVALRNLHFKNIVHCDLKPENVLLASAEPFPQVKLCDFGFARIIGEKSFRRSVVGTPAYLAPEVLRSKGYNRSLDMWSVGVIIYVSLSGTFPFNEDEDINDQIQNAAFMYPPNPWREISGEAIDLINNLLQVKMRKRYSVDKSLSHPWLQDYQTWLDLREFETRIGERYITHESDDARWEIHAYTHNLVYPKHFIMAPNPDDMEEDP
Description: Inhibition of recombinant FLAG-tagged PKD3 (unknown origin) expressed in HEK293T cells using Syntide-2 as substrate measured after 15 mins by ADP-Glo assay.

Assay [6] has as its target Protein kinase C delta type (Homo sapiens) (UniProt Q05655). Description: Inhibition of recombinant human full-length N-terminal GST-fused PKCdelta (1 to 676 residues) expressed in baculovirus expression system at 1 to 10 uM using MARCKS peptide as substrate measured after 10 mins by [gamma-32P]ATP by scintillation counting method. The note with it: dose 1-10 µM. An outline of the steps: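 Radiometric PKCδ assay: 50 mM Tris-HCl pH 7.4, 10 mM MgCl2, 4 µL phosphatidylserine/PDBu vesicle stock (dried lipids resuspended in 50 mM Tris pH 7.4 and sonicated), 50 ng PKCδ, 5 µg MARCKS peptide substrate, 25 µM ATP plus 2 µCi [γ-32P]ATP.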

The target in assay [7] is Calcium/calmodulin-dependent protein kinase type II subunit alpha (Homo sapiens) (UniProt Q9UQM7). Description: Inhibition of recombinant human full-length N-terminal GST-fused CaMK2alpha (1 to 478 residues) expressed in baculovirus expression system at 1 to 10 uM using Syntide-2 peptide as substrate measured after 10 mins by [gamma-32P]ATP by scintillation counting method. The conditions noted are these: dose 1-10 µM. The method in brief: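 Radiometric kinase assay in 40 µL: 50 mM Tris-HCl pH 7.4, 10 mM MgCl2, 2 mM CaCl2, calmodulin, 50 ng CAMKIIα, 2 µg Syntide-2 substrate, 25 µM ATP plus 2 µCi [γ-32P]ATP, with compounds at the indicated concentrations.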
Sequence of Calcium/calmodulin-dependent protein kinase type II subunit alpha (Homo sapiens) (Q9UQM7 whole entry, the tested form may be a part): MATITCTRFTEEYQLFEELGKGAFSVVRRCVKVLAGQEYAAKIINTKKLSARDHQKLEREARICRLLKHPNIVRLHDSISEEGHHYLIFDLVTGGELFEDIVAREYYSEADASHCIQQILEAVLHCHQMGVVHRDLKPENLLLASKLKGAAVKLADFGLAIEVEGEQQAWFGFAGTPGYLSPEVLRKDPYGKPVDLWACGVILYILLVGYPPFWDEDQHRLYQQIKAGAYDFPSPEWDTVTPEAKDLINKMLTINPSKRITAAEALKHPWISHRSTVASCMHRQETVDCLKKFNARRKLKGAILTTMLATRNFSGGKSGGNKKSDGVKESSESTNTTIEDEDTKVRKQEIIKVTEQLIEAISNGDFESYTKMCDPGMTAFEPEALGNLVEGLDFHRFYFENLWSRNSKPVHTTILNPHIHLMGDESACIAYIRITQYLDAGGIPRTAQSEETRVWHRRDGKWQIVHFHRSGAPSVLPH

Assay [8] concerns PANC-1. Description: Antiproliferative activity against human PANC-1 cells assessed as reduction in cell proliferation at 5 uM measured after 48 to 144 hrs by MTT assay. The format is functional, cell-based. The conditions noted are these: time 48-144 hrs. An outline of the steps: as §1

Active and inactive are the calls of the source. No cut-off for these calls is given here. Some results are limits rather than exact numbers.

Sequence of Protein kinase C delta type (Homo sapiens) (Q05655 whole entry, looked up, the tested form may be a part): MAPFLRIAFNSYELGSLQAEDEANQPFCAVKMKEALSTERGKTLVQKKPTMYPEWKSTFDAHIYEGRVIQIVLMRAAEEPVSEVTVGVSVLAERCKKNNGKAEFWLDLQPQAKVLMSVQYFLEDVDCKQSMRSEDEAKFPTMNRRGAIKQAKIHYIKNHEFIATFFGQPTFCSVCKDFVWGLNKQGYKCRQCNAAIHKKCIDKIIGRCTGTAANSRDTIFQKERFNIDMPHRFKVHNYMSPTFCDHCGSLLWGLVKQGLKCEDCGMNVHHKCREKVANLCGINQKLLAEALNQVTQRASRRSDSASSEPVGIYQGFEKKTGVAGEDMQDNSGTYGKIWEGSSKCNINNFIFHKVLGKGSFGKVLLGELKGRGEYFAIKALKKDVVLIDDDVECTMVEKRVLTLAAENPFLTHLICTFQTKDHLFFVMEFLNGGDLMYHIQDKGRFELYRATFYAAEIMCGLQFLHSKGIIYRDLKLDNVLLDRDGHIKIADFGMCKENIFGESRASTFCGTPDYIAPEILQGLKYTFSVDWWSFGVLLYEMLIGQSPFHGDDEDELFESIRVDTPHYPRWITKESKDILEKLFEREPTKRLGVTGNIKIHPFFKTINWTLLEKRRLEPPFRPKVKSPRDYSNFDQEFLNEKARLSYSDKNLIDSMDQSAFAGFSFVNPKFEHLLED

Broadly, the IC50 is the point on the concentration scale where inhibition reaches its midpoint. In the case of `Cn1cc(-c2nn(C(C)(C)C)c3ncnc(N)c23)c2ccccc21`, the IC50 in the assay with CAPAN-1 was 21.3 µM; in the assay on HCT-116, 63 µM; with LN-229, more than 78.3 µM; in the assay on K562, more than 33.7 µM; with NCI-H460, 73.9 µM; in [1], more than 41.4 µM. The IC50 with Z-138 is more than 38.2 µM; in the assay with HL-60 it was more than 25.6 µM.

Take `CC(C)(C)n1nc(-c2c[nH]c3ccccc23)c2c(N)ncnc21`: the IC50 was 0.108 µM in assay [2]; 1.6 µM in the assay with CAPAN-1; 2.5 µM in the assay with HCT-116; 39.2 µM in the assay with LN-229; 3.7 µM with K562; 4 µM with NCI-H460. Further, the IC50 stood at 0.094 µM in [4]; 0.108 µM in [5]; 9.8 µM in [1]; 9.7 µM in the assay with Z-138; 7.8 µM with HL-60. Also, the outcome with PANC-1 [3] was Active. Also, the inhibition result in assay [6] and in [7] was “inactive” each time.

As for `Nc1ncnc2c1c(-c1c[nH]c3ccccc13)nn2CC1CCNCC1`, the IC50 in the assay with CAPAN-1 was 40.7 µM; with HCT-116, more than 100 µM; with LN-229 it was 80.6 µM; in the assay on K562, more than 100 µM; in the assay with NCI-H460 it was more than 95.8 µM; in assay [1], 42.7 µM. Further, the IC50 was 35.3 µM in the assay on Z-138 and 17.9 µM in the assay on HL-60. Besides, the result with PANC-1 [8] was inactive.

Consider `CC(C)(CO)Cn1nc(-c2c[nH]c3ccccc23)c2c(N)ncnc21`, for which the IC50 is 4.7 µM in the assay with CAPAN-1; 13.4 µM in the assay with HCT-116; 52.6 µM in the assay with LN-229; 12 µM in the assay with K562; 14 µM with NCI-H460; 13.1 µM in assay [1]. Also, the IC50 was 19.6 µM in the assay with Z-138 and 27.6 µM in the assay on HL-60.

For `CCOc1ccc2cc(-c3nn(CC4CCN(C)CC4)c4ncnc(N)c34)ccc2n1`, the IC50 in the assay on CAPAN-1 is more than 100 µM; in the assay on HCT-116, more than 55.2 µM; in the assay on LN-229, 45.2 µM; in the assay on K562, more than 100 µM; in the assay with NCI-H460, more than 100 µM; in [1] it was 35.5 µM. The IC50 in the assay with Z-138 is 30.4 µM; in the assay on HL-60, more than 100 µM.

For `CC[C@@H](N)CNc1ccnc(-c2cc(-c3cnn(C)c3)ccc2O)n1`, the IC50 in [2] is 0.016 µM; in the assay on CAPAN-1, 1.8 µM; with HCT-116 it was 1.7 µM; in the assay on LN-229, 0.6 µM; in the assay on K562 it was 2.2 µM; in the assay with NCI-H460 it was 1.9 µM. The IC50 is 0.009 µM in assay [4], 1 µM in [1], 0.7 µM in the assay on Z-138 and 1 µM with HL-60.

Regarding `CC(C)(C)n1nc(Cc2cccc3ccccc23)c2c(N)ncnc21`, the IC50 in [2] is 1.01 µM; in the assay with CAPAN-1 it was 23 µM; in the assay on HCT-116, more than 100 µM; in the assay on LN-229, more than 100 µM; in the assay on K562, more than 36.3 µM; in the assay on NCI-H460, more than 100 µM. Also, the IC50 in [4] was 0.786 µM; in [5], 0.616 µM; in [1] it was more than 26.1 µM; with Z-138, more than 23.7 µM; in the assay on HL-60, 24.1 µM.

These data come from ChEMBL document CHEMBL4765437, “Design, synthesis and biological evaluation of pyrazolo[3,4-d]pyrimidine-based protein kinase D inhibitors” (Eur J Med Chem, 2020).
